Source: ChEMBL document CHEMBL2176957, “Discovery of a novel noniminosugar acid α glucosidase chaperone series” (J Med Chem, 2012)
In brackets after ≈: the same amount, converted by molar mass. Activity calls are given as the source filed them. No cut-off for these calls is given here.

Legend:
[1] = target: T1, Lysosomal alpha-glucosidase (Homo sapiens, UniProt P10253); assay: Binding affinity at wild type recombinant GAA assessed as rise in melting temperature of protein using SYPRO Orange dye by fluorescence assay
Outline: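 Thermal shift of recombinant wild-type GAA (1 μM) with SYPRO Orange (5×) in 50 mM citrate buffer pH 5.0 with 100 mM KCl, 10 mM NaCl, 1 mM MgCl2. Six-point compound series, 0.82–200 μM final, 2% DMSO, DMSO controls. Heated 20 to 95 °C at 4.8 °C/s; fluorescence ex 498/em 580 nm; Tm calculated from the melt curve.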

[2] = target: T1, Lysosomal alpha-glucosidase; assay: Inhibition of human recombinant GAA assessed as hydrolysis of bovine liver glycogen by Amplex red oxidase assay
Outline: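 Recombinant human GAA hydrolysing bovine liver glycogen as the native substrate. Released glucose was detected with an Amplex Red glucose oxidase coupled reaction, read as fluorescence on a plate reader.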

[3] = target: T1, Lysosomal alpha-glucosidase; assay: Inhibition of wild type recombinant GAA preincubated for 5 mins measured after 45 mins using red-shifted dye by fluorescence assay; settings: read-out: IC50
Liver = assay: Half life in mouse liver microsomes
Caco-2 [4] = assay: Permeability from basolateral to apical side of human Caco2 cells
[5] = Cytotoxicity in human F2845 cells at 10 to 20 uM after 6 days by confocal laser-scanning microscopic analysis; type: cell-based; settings: f2845, 144 h
Outline: (§1)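 Primary wild-type dermal fibroblasts and patient-derived Pompe fibroblasts (passage 7) grown on chamber slides and exposed to compound for 5 or 6 days. Viability judged from the cultures examined by immunostaining and confocal microscopy.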

[6] = target: T1, Lysosomal alpha-glucosidase; assay: Increase in translocation of GAA to lysosomes in human wild type skin fibroblasts at 1 to 5 uM after 5 days by confocal laser-scanning microscopic analysis
Outline: (§2)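 Wild-type primary dermal fibroblasts or Pompe patient fibroblasts (F3248, F0833, F2845; low passage) treated with compound for 5 or 6 days. Fixed in 3% paraformaldehyde, permeabilized with 0.1% Triton X-100, blocked, stained with mouse anti-GAA (Alexa-488) and goat anti-cathepsin D (Alexa-555), DAPI counterstain. Confocal images taken at fixed laser settings; percentage of cells with lysosomal GAA co-localization scored.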

[7] = target: T1, Lysosomal alpha-glucosidase; assay: Increase in GAA activity in human F2845 cells incubated for 5 days by fluorescence assay relative to vehicle-treated control; type: cell-based
Outline: (§3)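 Fibroblasts seeded at 5,000 cells/well and treated 5 days, with media and compound renewed on day 3. Assayed directly or after PBS wash and 18 h or 40 h in compound-free medium. Cells were incubated 2 h at 37 °C in pH 4.0 citrate/phosphate buffer with 3 mM 4-MUG and acarbose, then stopped at pH 10. Background subtracted, normalized to vehicle (100%); triplicate, mean ±SD.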

[8] = target: T1, Lysosomal alpha-glucosidase; assay: Increase in GAA activity in human wild type skin fibroblasts incubated for 5 days by fluorescence assay relative to vehicle-treated control; outline: as §3
[9] = target: T1, Lysosomal alpha-glucosidase; assay: Binding affinity at wild type recombinant GAA assessed as thermostabilization of protein at 50 uM incubated at 66 degC for 60 mins
Outline: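 GAA incubated at 66 °C for 60 min with compound at 50 μM, compared with room-temperature incubation. Residual enzymatic activity read out and expressed as the ratio of heated to room-temperature activity; DMSO controls run in duplicate.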

[10] = Cytotoxicity in human wild type skin fibroblasts at 10 to 20 uM after 6 days by confocal laser-scanning microscopic analysis; settings: skin fibroblast, 144 h; outline: as §1
[11] = target: T1, Lysosomal alpha-glucosidase; assay: Inhibition of wild type recombinant GAA preincubated for 5 mins measured after 45 mins using blue-shifted dye by fluorescence assay; settings: read-out: IC50
[12] = Aqueous solubility in PBS buffer
Caco-2 [13] = assay: Permeability from apical to basolateral side of human Caco2 cells
[14] = Inhibition of alpha-galactosidase
[15] = target: T2, Lysosomal acid glucosylceramidase (Homo sapiens) (UniProt P04062); assay: Inhibition of glucocerebrosidase
T2 sequence (whole entry): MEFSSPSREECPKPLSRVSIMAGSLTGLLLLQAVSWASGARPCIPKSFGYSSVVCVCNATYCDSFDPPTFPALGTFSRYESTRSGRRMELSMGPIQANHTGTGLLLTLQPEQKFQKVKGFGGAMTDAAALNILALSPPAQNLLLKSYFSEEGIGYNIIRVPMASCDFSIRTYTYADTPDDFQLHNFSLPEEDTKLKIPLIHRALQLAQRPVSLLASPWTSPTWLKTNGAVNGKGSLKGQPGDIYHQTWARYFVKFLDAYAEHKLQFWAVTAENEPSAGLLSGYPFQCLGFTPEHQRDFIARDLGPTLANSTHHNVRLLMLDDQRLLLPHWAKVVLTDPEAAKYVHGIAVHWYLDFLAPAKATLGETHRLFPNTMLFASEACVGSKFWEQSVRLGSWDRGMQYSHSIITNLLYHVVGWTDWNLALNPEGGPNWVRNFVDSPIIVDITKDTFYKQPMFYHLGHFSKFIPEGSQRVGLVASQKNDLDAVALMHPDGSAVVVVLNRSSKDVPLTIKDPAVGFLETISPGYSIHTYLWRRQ

[16] = Cytotoxicity in human wild type skin fibroblasts assessed as cell viability at 1 to 5 uM after 5 days by confocal laser-scanning microscopic analysis; settings: skin fibroblast, 120 h; outline: as §1
[17] = target: T1, Lysosomal alpha-glucosidase; assay: Increase in GAA activity in human F2845 cells incubated for 5 days followed by 18 to 40 hrs wash out by fluorescence assay relative to vehicle-treated control; type: cell-based; outline: as §3
Caco-2 [18] = assay: Efflux ratio from basolateral to apical side to apical to basolateral side of human Caco2 cells; type: ADME, cell-based
[19] = target: T1, Lysosomal alpha-glucosidase; assay: Increase in translocation of GAA to lysosomes in human F2845 cells at 1 to 5 uM after 5 days by confocal laser-scanning microscopic analysis; type: cell-based; outline: as §2
[20] = Cytotoxicity in human F2845 cells assessed as cell viability at 1 to 5 uM after 5 days confocal laser-scanning microscopic analysis; type: cell-based; settings: f2845, 120 h; outline: as §1
[21] = target: T1, Lysosomal alpha-glucosidase; assay: Increase in GAA activity in human wild type skin fibroblasts incubated for 5 days followed by 18 to 40 hrs wash out by fluorescence assay relative to vehicle-treated control; outline: as §3
[22] = target: T1, Lysosomal alpha-glucosidase; assay: Ratio of Kd for wild type recombinant NT-495 labelled GAA to IC50 for wild type recombinant GAA (unknown origin
[23] = target: T1, Lysosomal alpha-glucosidase; assay: Increase in translocation of GAA to lysosome in human F2845 cells at 5 uM after 5 days by confocal laser-scanning microscopic analysis; type: cell-based; outline: as §2
[24] = target: T1, Lysosomal alpha-glucosidase; assay: Increase in translocation of GAA to lysosomes in human wild type fibroblasts at 15 uM after 6 days confocal laser-scanning microscopic analysis; outline: as §2
[25] = target: T1, Lysosomal alpha-glucosidase; assay: Increase in translocation of GAA to lysosome in human F2845 cells at 1 uM after 5 days by confocal laser-scanning microscopic analysis; type: cell-based; outline: as §2
[26] = target: T1, Lysosomal alpha-glucosidase; assay: Increase in translocation of GAA to lysosome in human F0833 cells at 5 uM after 5 days by confocal laser-scanning microscopic analysis; type: cell-based; outline: as §2
[27] = target: T1, Lysosomal alpha-glucosidase; assay: Increase in translocation of GAA to lysosome in human F3248 cells at 1 uM after 5 days by confocal laser-scanning microscopic analysis; type: cell-based; outline: as §2
[28] = target: T1, Lysosomal alpha-glucosidase; assay: Increase in translocation of GAA to lysosomes in human wild type skin fibroblasts at 5 uM after 6 days by confocal laser-scanning microscopic analysis; outline: as §2
[29] = target: T1, Lysosomal alpha-glucosidase; assay: Increase in translocation of GAA to lysosome in human F3248 cells at 5 uM after 5 days by confocal laser-scanning microscopic analysis; type: cell-based; outline: as §2
[30] = Cytotoxicity in human F2845 cells at 5 uM after 6 days by confocal laser-scanning microscopic analysis; type: cell-based; settings: f2845, 144 h; outline: as §1
[31] = target: T1, Lysosomal alpha-glucosidase; assay: Increase in translocation of GAA to lysosome in human F0833 cells at 1 uM after 5 days by confocal laser-scanning microscopic analysis; type: cell-based; outline: as §2

Row | Activity [1] | IC50 [3] | t1/2 (Liver) | Papp (Caco-2 [4]) | Activity [7] | Activity [8] | Activity [9] | IC50 [11] | solubility [12] | Papp (Caco-2 [13]) | Activity [17] | Ratio (Caco-2 [18]) | Activity [21] | Ratio [22] | Structure (SMILES) | other results
1 | Active | 940 nM | > 60 min | 27.1 ×10⁻⁶ cm/s | Active | Active | Active | 750 nM | 7.9 µM (≈ 3.16 µg/mL) | 14.6 ×10⁻⁶ cm/s | Active | 1.9 | Active | 20 | CC(=O)c1ccc(N2CCN(S(=O)(=O)c3ccc4c(c3)CC(=O)N4)CC2)cc1 | INH [2]: 330 nM; Activity [5]: Toxic; Activity [6]: inactive; Activity [10]: Toxic; inhibition [14]: Active; inhibition [15]: Active; Activity [16]: Non-toxic; Activity [19]: inactive; Activity [20]: Non-toxic
2 |  | 2370 nM | > 60 min | 19.5 ×10⁻⁶ cm/s |  |  |  | 1880 nM | 37.3 µM (≈ 13.9 µg/mL) | 17.8 ×10⁻⁶ cm/s |  |  |  |  | O=C1Cc2cc(S(=O)(=O)N3CCN(c4ccc(O)cc4)CC3)ccc2N1 | 
3 | Active | 1630 nM | > 60 min | 30.9 ×10⁻⁶ cm/s | Active | Active | Active | 1630 nM | 20.8 µM (≈ 9.03 µg/mL) | 54.3 ×10⁻⁶ cm/s | Active | 0.57 | Active | 20 | CC(=O)c1ccc(N2CCN(S(=O)(=O)c3cc4c(cc3Cl)NC(=O)C4)CC2)cc1 | Activity [23]: Active; Activity [24]: 40%; Activity [25]: inactive; Activity [26]: Active; Activity [27]: inactive; Activity [28]: 30%; Activity [29]: Active; Activity [30]: Toxic; Activity [31]: inactive
4 |  | 3260 nM | 57 min |  |  |  |  | 2910 nM | 14.9 µM (≈ 5.7 µg/mL) |  |  |  |  |  | N#Cc1ccc(N2CCN(S(=O)(=O)c3ccc4c(c3)CC(=O)N4)CC2)cc1 | 
